{"source": "paper PMC5131535", "about": "(ACS chemical neuroscience, 2016)", "format_in_all_cases": "cell-based", "key": {"Kir7.1-M125R": {"biological_target": "T1, Kir7.1-M125R (Homo sapiens, UniProt O60928, M125R)", "T1 sequence (O60928 1-360 M125R)": "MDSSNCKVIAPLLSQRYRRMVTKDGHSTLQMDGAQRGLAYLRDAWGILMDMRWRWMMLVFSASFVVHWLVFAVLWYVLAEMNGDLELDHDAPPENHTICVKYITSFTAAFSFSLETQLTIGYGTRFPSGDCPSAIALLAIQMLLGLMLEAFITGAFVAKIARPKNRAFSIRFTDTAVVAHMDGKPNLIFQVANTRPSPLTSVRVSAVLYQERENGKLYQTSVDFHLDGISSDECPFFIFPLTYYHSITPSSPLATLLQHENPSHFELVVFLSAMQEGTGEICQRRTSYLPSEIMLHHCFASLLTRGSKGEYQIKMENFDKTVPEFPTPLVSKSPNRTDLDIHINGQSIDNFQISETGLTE", "experiment": "Tl+ flux assay in T-REx-HEK293 cells expressing Kir7.1-M125R", "summary_of_the_method": "(§1)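 Tetracycline-inducible stable T-REx-HEK-293 lines, induced overnight with 1 µg/ml tetracycline in DMEM/10% dialyzed FBS. Cells loaded 1 hr with 1.2 µM Thallos-AM in HBSS/20 mM HEPES pH 7.3 with 0.01% Pluronic F-127. Baseline fluorescence (ex 470, em 540 nm) read at 1 Hz before adding stimulus buffer with 1.8 mM Tl₂SO₄. Traces normalized to first point and vehicle-subtracted; slope taken 5–20 s post-Tl⁺; IC50 by nonlinear regression of CRCs.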"}, "Kir7.1": {"biological_target": "T2, Kir7.1 (Homo sapiens, UniProt O60928, M125R)", "T2 sequence (O60928 1-360 M125R)": "T1 sequence (O60928 1-360 M125R)", "experiment": "Whole-cell patch clamp electrophysiology, Kir7.1", "summary_of_the_method": "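Human Kir7.1 (WT or mutant) was transiently co-transfected with EGFP into HEK-293T cells, which were replated next day on poly-L-lysine coverslips. Whole-cell clamp used bath 5 mM KCl, pH 7.4, and pipette 135 mM KCl, pH 7.3. Cells were held at −75 mV, stepped 500 ms to −120 mV, then ramped to 120 mV, every 5 s. Increasing test-compound doses were superfused, then BaCl₂ block; current read at −120 mV; variable-slope Hill fit, mean of n = 5.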"}, "Kir1.1": {"system": "Kir1.1", "experiment": "Tl+ flux selectivity assay, Kir1.1", "conditions": "Thallium flux, Kir7.1 over Kir1.1", "summary_of_the_method": "as §1"}, "Kir2.3": {"biological_target": "T3, Kir2.3 (Homo sapiens, UniProt P48050)", "T3 sequence (P48050 1-445)": "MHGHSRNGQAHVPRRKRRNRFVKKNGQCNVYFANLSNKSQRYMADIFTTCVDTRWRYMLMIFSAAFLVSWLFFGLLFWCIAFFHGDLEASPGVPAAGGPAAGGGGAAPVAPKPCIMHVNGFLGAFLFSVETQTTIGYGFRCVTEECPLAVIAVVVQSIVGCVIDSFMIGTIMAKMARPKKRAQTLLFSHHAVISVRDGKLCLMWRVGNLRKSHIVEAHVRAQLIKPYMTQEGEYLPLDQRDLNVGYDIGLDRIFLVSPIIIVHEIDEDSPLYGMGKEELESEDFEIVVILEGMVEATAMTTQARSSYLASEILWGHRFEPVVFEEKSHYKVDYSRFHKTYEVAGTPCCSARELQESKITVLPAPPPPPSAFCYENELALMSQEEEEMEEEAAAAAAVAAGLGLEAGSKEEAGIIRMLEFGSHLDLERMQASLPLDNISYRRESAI", "experiment": "Tl+ flux selectivity assay, Kir2.3", "conditions": "for Kir Channel Selectivity (Fold) 2.3: Thallium flux, Kir7.1 over Kir2.3"}, "Kir3.1/3.2": {"biological_target": "T4, Kir3.1/3.2 (Homo sapiens, UniProt P48051+P48549)", "T4 sequence (P48549 1-501)": "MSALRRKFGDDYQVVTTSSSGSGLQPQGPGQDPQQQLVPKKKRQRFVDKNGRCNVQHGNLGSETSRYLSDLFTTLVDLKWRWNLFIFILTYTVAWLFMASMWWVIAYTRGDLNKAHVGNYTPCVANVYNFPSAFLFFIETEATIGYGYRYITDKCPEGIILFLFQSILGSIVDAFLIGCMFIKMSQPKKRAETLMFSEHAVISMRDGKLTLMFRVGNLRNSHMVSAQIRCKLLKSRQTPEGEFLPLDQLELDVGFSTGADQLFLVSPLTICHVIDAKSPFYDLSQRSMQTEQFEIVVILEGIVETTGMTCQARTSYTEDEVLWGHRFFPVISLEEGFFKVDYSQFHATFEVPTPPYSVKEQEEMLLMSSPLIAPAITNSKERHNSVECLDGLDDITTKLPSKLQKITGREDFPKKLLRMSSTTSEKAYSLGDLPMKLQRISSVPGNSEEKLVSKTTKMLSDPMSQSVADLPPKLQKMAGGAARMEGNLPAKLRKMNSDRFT", "T4 sequence (P48051 1-423)": "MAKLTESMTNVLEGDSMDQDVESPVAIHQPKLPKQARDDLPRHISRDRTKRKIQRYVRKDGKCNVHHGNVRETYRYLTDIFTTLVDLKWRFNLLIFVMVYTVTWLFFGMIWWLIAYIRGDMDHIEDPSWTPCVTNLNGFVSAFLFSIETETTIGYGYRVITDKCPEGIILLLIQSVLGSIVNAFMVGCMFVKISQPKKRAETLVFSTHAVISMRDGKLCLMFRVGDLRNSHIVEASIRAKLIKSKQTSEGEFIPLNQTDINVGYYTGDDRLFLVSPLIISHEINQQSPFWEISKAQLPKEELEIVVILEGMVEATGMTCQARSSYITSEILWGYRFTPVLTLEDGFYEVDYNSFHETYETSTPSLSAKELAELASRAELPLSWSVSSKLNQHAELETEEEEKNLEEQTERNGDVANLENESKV", "experiment": "Tl+ flux selectivity assay, Kir3.1/3.2", "conditions": "for Kir Channel Selectivity (Fold) 3.1/3.2: Thallium flux, Kir7.1 over Kir3.1/3.2"}, "Kir4.1": {"biological_target": "T5, Kir4.1 (Homo sapiens, UniProt P78508)", "T5 sequence (P78508 1-379)": "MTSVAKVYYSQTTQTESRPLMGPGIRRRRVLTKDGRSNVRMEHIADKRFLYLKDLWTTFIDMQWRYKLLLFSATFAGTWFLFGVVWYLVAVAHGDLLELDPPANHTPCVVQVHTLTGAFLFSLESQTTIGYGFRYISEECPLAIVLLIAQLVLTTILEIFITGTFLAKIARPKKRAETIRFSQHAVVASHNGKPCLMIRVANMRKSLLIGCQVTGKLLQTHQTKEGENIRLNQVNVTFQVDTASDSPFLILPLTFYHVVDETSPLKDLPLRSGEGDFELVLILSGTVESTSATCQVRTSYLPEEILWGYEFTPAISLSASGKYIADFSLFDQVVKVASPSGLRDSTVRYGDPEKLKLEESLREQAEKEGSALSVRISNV", "experiment": "Tl+ flux selectivity assay, Kir4.1", "conditions": "for Kir Channel Selectivity (Fold) 4.1: Thallium flux, Kir7.1 over Kir4.1", "summary_of_the_method": "as §1"}, "Kir6.2/SUR1": {"biological_target": "Kir6.2/SUR1 (Homo sapiens, UniProt Q14654)", "sequence (Q14654 whole entry)": "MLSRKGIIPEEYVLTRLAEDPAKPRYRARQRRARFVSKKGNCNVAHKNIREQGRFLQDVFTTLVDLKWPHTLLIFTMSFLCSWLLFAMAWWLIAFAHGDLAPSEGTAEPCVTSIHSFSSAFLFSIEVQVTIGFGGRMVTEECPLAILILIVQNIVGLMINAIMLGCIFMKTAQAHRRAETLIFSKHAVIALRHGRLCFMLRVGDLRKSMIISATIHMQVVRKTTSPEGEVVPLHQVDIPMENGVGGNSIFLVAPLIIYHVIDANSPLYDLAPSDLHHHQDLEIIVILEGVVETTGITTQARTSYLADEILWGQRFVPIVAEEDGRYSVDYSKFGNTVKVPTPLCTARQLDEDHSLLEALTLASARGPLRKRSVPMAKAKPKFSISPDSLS", "sequence (Q09428 whole entry partner)": "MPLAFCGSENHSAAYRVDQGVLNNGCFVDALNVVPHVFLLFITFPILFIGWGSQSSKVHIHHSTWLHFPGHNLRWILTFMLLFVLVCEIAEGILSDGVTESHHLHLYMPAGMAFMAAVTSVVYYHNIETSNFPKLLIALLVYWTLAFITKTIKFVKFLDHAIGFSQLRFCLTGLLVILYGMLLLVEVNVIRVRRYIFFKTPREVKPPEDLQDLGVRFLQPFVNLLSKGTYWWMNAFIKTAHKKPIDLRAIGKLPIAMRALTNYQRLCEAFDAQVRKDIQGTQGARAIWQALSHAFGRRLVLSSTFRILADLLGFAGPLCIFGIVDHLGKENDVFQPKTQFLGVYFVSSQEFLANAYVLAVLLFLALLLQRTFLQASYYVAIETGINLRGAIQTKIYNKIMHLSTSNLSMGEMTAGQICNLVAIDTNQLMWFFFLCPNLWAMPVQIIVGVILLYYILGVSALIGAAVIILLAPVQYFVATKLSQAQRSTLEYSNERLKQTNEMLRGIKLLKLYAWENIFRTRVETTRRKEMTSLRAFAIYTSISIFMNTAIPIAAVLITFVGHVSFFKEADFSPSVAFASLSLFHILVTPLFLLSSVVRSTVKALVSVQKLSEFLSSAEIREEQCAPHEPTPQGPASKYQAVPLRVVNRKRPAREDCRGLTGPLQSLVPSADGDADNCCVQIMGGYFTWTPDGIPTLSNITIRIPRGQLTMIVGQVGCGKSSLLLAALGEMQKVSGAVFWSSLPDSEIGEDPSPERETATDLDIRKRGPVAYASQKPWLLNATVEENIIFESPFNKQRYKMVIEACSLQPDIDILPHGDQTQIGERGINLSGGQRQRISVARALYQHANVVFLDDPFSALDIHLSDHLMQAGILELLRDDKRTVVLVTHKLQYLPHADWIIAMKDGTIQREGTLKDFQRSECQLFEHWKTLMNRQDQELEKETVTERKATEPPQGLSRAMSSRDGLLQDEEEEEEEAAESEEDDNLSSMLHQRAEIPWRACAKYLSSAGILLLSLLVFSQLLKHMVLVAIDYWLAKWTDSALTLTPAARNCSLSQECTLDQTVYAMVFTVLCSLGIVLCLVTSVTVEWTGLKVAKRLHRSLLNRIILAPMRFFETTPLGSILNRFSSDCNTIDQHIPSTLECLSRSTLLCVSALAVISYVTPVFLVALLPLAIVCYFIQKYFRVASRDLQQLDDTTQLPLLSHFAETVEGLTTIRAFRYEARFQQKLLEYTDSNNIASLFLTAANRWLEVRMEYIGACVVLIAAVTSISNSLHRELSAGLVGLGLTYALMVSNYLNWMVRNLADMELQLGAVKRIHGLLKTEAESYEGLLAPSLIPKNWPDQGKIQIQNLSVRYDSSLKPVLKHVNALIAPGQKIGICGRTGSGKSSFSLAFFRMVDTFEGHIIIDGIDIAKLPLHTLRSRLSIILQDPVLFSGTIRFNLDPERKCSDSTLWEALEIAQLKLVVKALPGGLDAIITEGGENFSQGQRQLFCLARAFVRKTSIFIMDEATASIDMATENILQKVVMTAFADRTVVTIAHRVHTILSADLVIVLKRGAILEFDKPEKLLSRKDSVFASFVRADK", "experiment": "Tl+ flux selectivity assay, Kir6.2/SUR1", "conditions": "for Kir Channel Selectivity (Fold) 6.2: Thallium flux, Kir7.1 over Kir6.2/SUR1", "summary_of_the_method": "as §1"}}, "note": "Where “and” joins values, the source holds several entries; their conditions need not be identical. Equal entries are not always repeated. Where two headings read alike, the source gives them in different places."}
{"smiles": "CC(C)OC(=O)NC1CCN(Cc2cc(Cl)c3cccnc3c2O)CC1", "note": "[Compound 19, iso-Propyl (1-((5-chloro-8-hydroxyquinolin-7-yl)methyl)piperidin-4-yl)carbamate]", "values": [{"measurement": "IC50", "setting": "Kir7.1-M125R", "result": 1.3, "unit": "µM"}, {"measurement": "IC50", "setting": "Kir7.1; Kir7.1 IC50 (Patch clamp), -120 mV", "result": "0.3 µM and 0.31 µM"}, {"measurement": "Kir Channel Selectivity (Fold) 1.1", "setting": "Kir1.1", "result": "at least 23 Fold"}, {"measurement": "Kir Channel Selectivity (Fold) 1.1", "setting": "Kir1.1; listed as 19 (ML418)", "result": ">23", "unit": "Fold"}, {"measurement": "Kir Channel Selectivity (Fold) 2.3", "setting": "Kir2.3", "result": "at least 23 Fold"}, {"measurement": "Kir Channel Selectivity (Fold) 2.3", "setting": "Kir2.3; listed as 19 (ML418)", "result": ">23", "unit": "Fold"}, {"measurement": "Kir Channel Selectivity (Fold) 3.1/3.2", "setting": "Kir3.1/3.2", "result": "at least 23 Fold"}, {"measurement": "Kir Channel Selectivity (Fold) 3.1/3.2", "setting": "Kir3.1/3.2; listed as 19 (ML418)", "result": ">23", "unit": "Fold"}, {"measurement": "Kir Channel Selectivity (Fold) 4.1", "setting": "Kir4.1", "result": "at least 23 Fold"}, {"measurement": "Kir Channel Selectivity (Fold) 4.1", "setting": "Kir4.1; listed as 19 (ML418)", "result": ">23", "unit": "Fold"}, {"measurement": "Kir Channel Selectivity (Fold) 6.2", "setting": "Kir6.2/SUR1; listed as 19 (ML418)", "result": 1, "unit": "Fold"}, {"measurement": "Kir Channel Selectivity (Fold) 6.2", "setting": "Kir6.2/SUR1; listed as ML418", "result": "equally potent"}]}
{"smiles": "Oc1c(CN2CCC(Cc3ccccc3)CC2)cc(Cl)c2cccnc12", "note": "[VU714]", "values": [{"measurement": "IC50", "setting": "Kir7.1-M125R; read-out: Kir7.1 IC50 (Thallium flux), hKir7.1 (M125R) Tl+ flux, average n = 3", "result": 5.6, "unit": "µM"}, {"measurement": "IC50", "setting": "Kir7.1; read-out: Kir7.1 IC50 (Patch clamp), -120 mV", "result": 1.5, "unit": "µM"}, {"measurement": "Kir Channel Selectivity (Fold) 1.1", "setting": "Kir1.1", "result": 3, "unit": "Fold"}, {"measurement": "Kir Channel Selectivity (Fold) 2.3", "setting": "Kir2.3", "result": ">5", "unit": "Fold"}, {"measurement": "IC50", "setting": "Kir2.3; read-out: Kir2.3 IC50 (Tl+ flux)", "result": "> 30", "unit": "µM"}, {"measurement": "Kir Channel Selectivity (Fold) 3.1/3.2", "setting": "Kir3.1/3.2", "result": ">5", "unit": "Fold"}, {"measurement": "IC50", "setting": "Kir3.1/3.2; read-out: Kir3.1/3.2 IC50 (Tl+ flux)", "result": "> 30", "unit": "µM"}, {"measurement": "Kir Channel Selectivity (Fold) 4.1", "setting": "Kir4.1", "result": 2, "unit": "Fold"}, {"measurement": "IC50", "setting": "Kir4.1; read-out: Kir4.1 IC50 (Tl+ flux)", "result": 13, "unit": "µM"}, {"measurement": "Kir Channel Selectivity (Fold) 6.2", "setting": "Kir6.2/SUR1", "result": 5, "unit": "Fold"}, {"measurement": "IC50", "setting": "Kir6.2/SUR1; read-out: Kir6.2/SUR1 IC50 (Tl+ flux)", "result": 30, "unit": "µM"}]}
